NPY Y2 blocker: NPY-Y2 receptor antagonists, primary screen, cell-based; NPY-Y2 expressing cells, antagonist mode; AID 793, 2007; 0.99% of 140,000 active; inhibition, % at 2.7 µM; in the data active means inhibition above about 17%;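 further: 0% = vehicle with agonist challenge and 100% = reference antagonist with challenge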
NPY-Y2 PAM-ag: NPY-Y2 potentiators or agonists, primary screen, cell-based; Neuropeptide Y receptor type 2 (Homo sapiens), P49146; cells expressing NPY-Y2, potentiator/agonist read-out; activation, % at 3.6 µM; 0.45% of 220,000 active; AID 1359, 2008; in the data active means activation above about 27%;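 further: cells stimulated with NPY near EC25 plus isoproterenol at EC100; 0% = vehicle plus submaximal agonist and 100% = vehicle plus saturating agonist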
NPY Y1 blocker: NPY-Y1 receptor antagonists, primary screen, cell-based; Neuropeptide Y receptor type 1 (Homo sapiens), P25929; HEK293-CNG Y1 cells, membrane potential fluorescence; NPY at EC95, then isoproterenol; inhibition, % at 3.6 µM; 1% of 200,000 active;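 active means inhibition above the campaign mean inhibition of all tested compounds plus 3 SD, cut at about 20% in these data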;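 further: 0% = DMSO wells given NPY plus isoproterenol and 100% = isoproterenol alone without NPY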
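Assay system: HEK293 cells with Y1 receptor plus CNG channel | Probe or stimulus: NPY (25 nM), isoproterenol (1 µM), Ro 20-1724 (25 µM) | Timing: Compound incubation 1 h at room temperature, readout 45 min post-stimulation | Measured by: Membrane-potential fluorescent dye readout | Benchmarks: High control isoproterenol alone, low control NPY with isoproterenol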
S1P4 antag: S1P4 receptor antagonists, primary screen, cell-based. Sphingosine 1-phosphate receptor 4 (Homo sapiens), O95977. S1P4-expressing cells, antagonist mode, reporter read-out. inhibition, % at 4.98 µM. 0.26% of 220,000 active; in the data active means inhibition above about 29%;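 further: 0% = wells stimulated with agonist and 100% = vehicle wells without agonist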
Target sequence (O95977 whole entry, looked up): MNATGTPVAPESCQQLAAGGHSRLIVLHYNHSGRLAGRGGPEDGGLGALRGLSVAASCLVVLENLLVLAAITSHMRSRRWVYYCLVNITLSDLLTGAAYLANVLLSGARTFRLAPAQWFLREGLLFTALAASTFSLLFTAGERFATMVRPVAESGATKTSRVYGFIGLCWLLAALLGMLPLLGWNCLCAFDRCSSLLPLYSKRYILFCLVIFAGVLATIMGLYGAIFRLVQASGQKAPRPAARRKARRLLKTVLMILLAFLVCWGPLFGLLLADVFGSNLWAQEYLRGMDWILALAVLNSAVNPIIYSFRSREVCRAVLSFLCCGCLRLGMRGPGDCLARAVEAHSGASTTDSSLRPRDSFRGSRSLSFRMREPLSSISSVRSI
S1P4 ag: S1P4 receptor agonists, primary screen, cell-based. Sphingosine 1-phosphate receptor 4 (Homo sapiens), O95977. S1P4-expressing cell line, agonist reporter assay. activation, % at 4.98 µM. 0.35% of 220,000 active; in the data active means activation above about 11%;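 further: 0% = DMSO vehicle and 100% = reference agonist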
NPY-Y1 PAM-ag: NPY-Y1 receptor potentiators or agonists, primary screen, cell-based; AID 1304, 2008; 0.37% of 220,000 active; activation, % at 3.6 µM; Neuropeptide Y receptor type 1 (Homo sapiens), P25929; NPY-Y1 expressing cells, potentiator/agonist activation; in the data active means activation above about 33%, passing the limit was not always enough;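 further: cells stimulated with NPY at EC10 then isoproterenol at EC100; 0% = low agonist plus stimulus and 100% = saturating agonist plus stimulus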
S1P4 agonist cf: S1P4 receptor agonists, retest, confirmation, cell-based, high throughput | shares compounds with S1P4 ag | S1P4 agonist cell-based reporter assay | activation, % at 4.98 µM | 7% of 740 active | AID 1523, 2009; in the data active means activation above about 12%;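 further: 0% = vehicle and 100% = full reference agonist response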
S1P1 ag: S1P1 receptor agonists, human, counter-screen for S1P4 agonist project, cell-based. shares compounds with S1P4 ag. S1P1 agonist cell-based assay, activation. activation, % at 4.98 µM. 4% of 740 active; in the data active means activation above about 21%;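 further: 0% = vehicle wells and 100% = reference agonist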
S1P4 antag conf: S1P4 receptor antagonists, human, confirmation, cell-based; shares compounds with S1P4 antag; AID 1524, 2009; 71% of 520 active; inhibition, % at 4.98 µM; S1P4-expressing cell line, antagonist mode, reporter read-out; in the data active means inhibition above about 30%
S1P1 antagonist: S1P1 receptor antagonists, human, counter-screen for S1P4 antagonist project, cell-based; cell-based S1P1 antagonist counterscreen, inhibition; inhibition, % at 4.98 µM; shares compounds with S1P4 antag; 37% of 520 active; in the data active means inhibition above about 40%;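 further: receptor stimulated with S1P near its EC80; 0% = agonist stimulated wells and 100% = vehicle only wells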
* marks the source's active call; other numbers are inactive results; . = not tested or not shown. A selection: hits, their analogues and other compounds. The true share with any hit is near 2.4%.

SMILES	NPY Y2 blocker	NPY-Y2 PAM-ag	NPY Y1 blocker	S1P4 antag	S1P4 ag	NPY-Y1 PAM-ag	S1P4 antag conf	S1P1 antagonist	others
CC1CCC/C=C/C2CC(O)CC2C(O)/C=C/C(=O)O1 (stereo not drawn)	-1	4	-10	47*	0	11	83*	37
CC1(C)N2CC3([N+](=O)[O-])CN1CC([N+](=O)[O-])(C2)C3	.	11	.	-2	0	11	.	.
COc1cc2c(cc1/C=C/[N+](=O)[O-])OCO2	.	20	1	41*	-1	29	87*	23
CN1CCN(c2ccc(S(C)(=O)=O)cc2[N+](=O)[O-])CC1	2	12	2	-10	0	-14	.	.
COc1ccc(Oc2cc(NC(=O)c3nn(C)cc3[N+](=O)[O-])cc([N+](=O)[O-])c2)cc1	-1	-4	6	86*	0	0	108*	0
N[C@@H](Cc1c[nH]c2ccccc12)c1nnc(SCc2ccccc2F)o1	6	-10	0	16	1	-28	.	.
Cc1c(C(=O)Nc2ccccc2)cc(-c2ccccc2)n1CCCN1CCOCC1	.	-4	.	34*	0	-14	3	-8
CN1CCN(c2ccc([N+](=O)[O-])c3no[n+]([O-])c23)CC1	.	-13	.	49*	4	0	76*	-21
C=C1[C@@H](C)[C@H]2[C@H](Cc3ccccc3)NC(=O)[C@]23OC(=O)/C=C/[C@H](O)CCC[C@@H](C)C/C=C/[C@H]3[C@@H]1O	.	30	21*	44*	0	19	51*	43*
Cc1ccc(-c2nc3ccccc3c(=O)n2-c2ccccn2)cc1	3	-16	0	-9	0	-26	.	.
CNc1cc(Cl)c2nonc2c1[N+](=O)[O-]	.	-26	19	74*	-5	-28	114*	21
N#CC[N+]1(CCCNP2(=O)C=C(c3ccccc3)OC(c3ccccc3)=C2)CCOCC1	.	-8	1	-25	0	14	.	.
COC(=O)C1CN(C#N)N(c2ccc(Cl)cc2)C12c1ccccc1-c1ccccc12 (stereo not drawn)	10	-13	3	66*	0	7	121*	94*
C[C@H]1CCC[C@@H](O)CCC/C=C/c2cc(O)cc(O)c2C(=O)O1	2	-9	-1	-11	1	-15	.	.
Cc1ccc(O)c(C(=O)c2cc(C(=O)NCCC(C)C)c(=O)n(CCC(C)C)c2)c1	.	-24	13	10	15*	-22	.	.	S1P4 agonist cf=-3;S1P1 ag=-11
COc1ccc(-c2n(-c3ccccn3)c3ccccc3[n+]2-c2ccccn2)cc1	.	-2	.	33*	0	12	-14	-10
O=C(Cc1ccccc1)N1CCN(CC2CC=CCC2)CC1 (stereo not drawn)	3	1	1	-4	-2	4	.	.
O=c1c2ccccc2nc(CNCC2CCCO2)n1-c1ccc(F)cc1 (stereo not drawn)	.	-3	8	-15	1	-9	.	.
O=C1C(=O)c2cccc3cccc1c23	3	16	1	-5	1	-15	.	.

Screening data: PubChem BioAssay, The Scripps Research Institute Molecular Screening Center
